Activity calls are given as the source filed them. No cut-off for these calls is given here.
Legend:
Mus musculus [1] = test: Tested for the ability to protect against maximal electroshock seizure test; Activity at 300 mg/kg, but ED50 cannot be estimated; format: functional, organism-based; parameters: dose 300 mg/kg
Procedure, shortened: (§1)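 Adult male Swiss Webster mice (20–25 g) received drug ip (10 mL/kg) in normal saline or as a 1% CMC suspension. At least three dose groups of 4–8 mice were used, tested at 0.5 h. Maximal electroshock used a 50 mA current. ED50 is in mg/kg; time of peak effect was not determined; doses went up to 300 mg/kg.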

Mus musculus [2] = test: Tested for the ability to protect against subcutaneous pentylenetetrazole seizure test; NA= Not active up to 300 mg/kg; format: functional, organism-based; parameters: dose 300 mg/kg
Procedure, shortened: (§2)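 Male Swiss Webster mice (20–25 g) were dosed ip (10 mL/kg; saline or 1% CMC suspension), with ≥3 groups of 4–8 mice. At 0.5 h, pentylenetetrazole 85 mg/kg was given sc into the neck fold, and mice were watched for 30 min. Protection meant absence of clonic spasms lasting ≥5 s. ED50 is in mg/kg; doses went up to 300 mg/kg.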

Mus musculus [3] = species: Mus musculus; test: Tested for the ability to protect against maximal electroshock seizure test; format: functional; procedure, shortened: as §1
Mus musculus [4] = test: Tested for the ability to protect against subcutaneous pentylenetetrazole seizure test; format: functional; conditions: sc; procedure, shortened: as §2
Mus musculus [5] = test: Anticonvulsant activity of the substance upon subcutaneous administration in pentylenetetrazole seizure test in mice; NA= Not active; format: functional, organism-based
Mus musculus [6] = test: Tested for the ability to protect against maximal electroshock seizure test; NA= Not active up to 300 mg/kg; format: functional, organism-based; parameters: dose 300 mg/kg; procedure, shortened: as §1
Mus musculus [7] = test: Tested for the ability to protect against subcutaneous pentylenetetrazole seizure test; Activity at 300 mg/kg but ED50 cannot be estimated; format: functional, organism-based; parameters: dose 300 mg/kg; procedure, shortened: as §2
Mus musculus [8] = test: Tested for the ability to protect against subcutaneous pentylenetetrazole seizure test; Activity at 300 mg/kg but ED50 can not be estimated; format: functional, organism-based; parameters: dose 300 mg/kg; procedure, shortened: as §2
Mus musculus [9] = test: Anticonvulsant activity of the substance upon subcutaneous administration in pentylenetetrazole seizure test in mice; format: functional; conditions: ip, in the assay text read “upon intraperitoneal administration” for “upon subcutaneous administration”
Procedure, shortened: (§3)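 Phase II quantification in mice was run by the NIH ADD Program. Compounds were given ip, and ED50 (mg/kg) was read at the time of peak effect. The protective index is TD50 (rotorod ataxia) divided by ED50 in the MES or scMET test.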

[10] = Protective index is the ratio between TD50 and ED50 values in subcutaneous pentylenetetrazole seizure test (scMET); format: functional; procedure, shortened: as §3
[11] = Protective index is the ratio between TD50 and ED50 values in maximal electroshock seizure test (MES); format: functional; procedure, shortened: as §3
[12] = Tested for median toxic dose in rotarod ataxia test for neurological toxicity in mice; format: organism-based; conditions: mouse, in vivo
Procedure, shortened: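 Neurotoxicity was measured in mice by the NIH ADD Program using the rotorod ataxia test. Drug was given ip, and the median toxic dose (mg/kg) was measured at the time of peak deficit.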

Mus musculus [13] = test: Intraperitoneal anticonvulsant activity in the maximal electroshock seizure test expressed as median effective dose in phase II trial in mice; conditions: ip
Mus musculus [14] = test: Tested for the ability to protect against subcutaneous pentylenetetrazole seizure test; Previously tested; format: functional; conditions: sc
Mus musculus [15] = test: Anticonvulsant activity in the in the subcutaneous pentylenetetrazole seizure test in the mice; format: functional; conditions: sc; procedure, shortened: as §3

## NC1=NC(=O)CN1C(=O)OCc1ccccc1
Mus musculus [1]
  ED50: Activity
Mus musculus [2]
  ED50: inactive

## CCC(C)[C@H]1C(=O)N=C(N)N1C(=O)OCc1ccccc1 (stereo partly drawn)
Mus musculus [3]
  ED50: 74.4 mg/kg
Mus musculus [4]
  ED50: 176 mg/kg

## O=C1NC(=O)C(c2ccccc2)(c2ccccc2)N1
Mus musculus [5]
  ED50: inactive

## NC1=NC(=O)[C@H](CSCc2ccccc2)N1C(=O)OCc1ccccc1
Mus musculus [6]
  ED50: inactive
Mus musculus [2]
  ED50: inactive

## CSCC[C@H]1C(=O)N=C(N)N1C(=O)OCc1ccccc1
Mus musculus [6]
  ED50: inactive
Mus musculus [2]
  ED50: inactive

## CC1(C)C(=O)N=C(N)N1C(=O)OCc1ccccc1
Mus musculus [3]
  ED50: 228 mg/kg
Mus musculus [2]
  ED50: inactive

## C=CC[C@H]1C(=O)N=C(N)N1C(=O)OCc1ccccc1
Mus musculus [3]
  ED50: 53.3 mg/kg
Mus musculus [4]
  ED50: 193 mg/kg

## NC1=NC(=O)[C@H](Cc2c[nH]c3ccccc23)N1C(=O)OCc1ccccc1
Mus musculus [6]
  ED50: inactive
Mus musculus [7]
  ED50: Activity

## CC(C)[C@H]1C(=O)N=C(N)N1C(=O)OCc1ccccc1
Mus musculus [3]
  ED50: 51.9 mg/kg
Mus musculus [8]
  ED50: Activity

## CCC[C@H]1C(=O)N=C(N)N1C(=O)OCc1ccccc1
Mus musculus [3]
  ED50: 53.3 mg/kg
Mus musculus [4]
  ED50: 141 mg/kg
Mus musculus [9]
  ED50: 141 mg/kg
[10]
  PI: 1.3
[11]
  PI: 2.3
[12]
  TD50: 188 mg/kg
Mus musculus [13]
  ED50: 80.2 mg/kg

## C[C@H]1C(=O)N=C(N)N1C(=O)OCc1ccccc1
Mus musculus [3]
  ED50: 171 mg/kg
Mus musculus [2]
  ED50: inactive

## CC(C)C[C@H]1C(=O)N=C(N)N1C(=O)OCc1ccccc1
Mus musculus [14]
  ED50: 141 mg/kg
[10]
  PI: 2.5
[11]
  PI: 3.5
Mus musculus [13]
  ED50: 98.6 mg/kg

## CCC[C@@H]1C(=O)N=C(N)N1C(=O)OCc1ccccc1
Mus musculus [6]
  ED50: inactive
Mus musculus [4]
  ED50: 374 mg/kg

## NC(=O)CC[C@H]1C(=O)N=C(N)N1C(=O)OCc1ccccc1
Mus musculus [6]
  ED50: inactive
Mus musculus [2]
  ED50: inactive

## CCCC[C@H]1C(=O)N=C(N)N1C(=O)OCc1ccccc1
Mus musculus [3]
  ED50: > 1000 mg/kg
Mus musculus [8]
  ED50: Activity

## CC[C@H]1C(=O)N=C(N)N1C(=O)OCc1ccccc1
Mus musculus [3]
  ED50: 69.2 mg/kg
Mus musculus [4]
  ED50: 223 mg/kg
Mus musculus [15]
  ED50: < 500 mg/kg
[12]
  TD50: < 500 mg/kg
Mus musculus [13]
  ED50: 99.5 mg/kg

## NC1=NC(=O)[C@H](Cc2ccccc2)N1C(=O)OCc1ccccc1
Mus musculus [6]
  ED50: inactive
Mus musculus [14]
  ED50: > 1000 mg/kg
